Experimental findings from BindingDB's records for PubMed 35349261 (Hospital Regional Universitario, 2022) are described below.

The experiment has as its target T1, Glucagon-like peptide 1 receptor (Rattus norvegicus, UniProt P32301).
T1 sequence (P32301 whole entry): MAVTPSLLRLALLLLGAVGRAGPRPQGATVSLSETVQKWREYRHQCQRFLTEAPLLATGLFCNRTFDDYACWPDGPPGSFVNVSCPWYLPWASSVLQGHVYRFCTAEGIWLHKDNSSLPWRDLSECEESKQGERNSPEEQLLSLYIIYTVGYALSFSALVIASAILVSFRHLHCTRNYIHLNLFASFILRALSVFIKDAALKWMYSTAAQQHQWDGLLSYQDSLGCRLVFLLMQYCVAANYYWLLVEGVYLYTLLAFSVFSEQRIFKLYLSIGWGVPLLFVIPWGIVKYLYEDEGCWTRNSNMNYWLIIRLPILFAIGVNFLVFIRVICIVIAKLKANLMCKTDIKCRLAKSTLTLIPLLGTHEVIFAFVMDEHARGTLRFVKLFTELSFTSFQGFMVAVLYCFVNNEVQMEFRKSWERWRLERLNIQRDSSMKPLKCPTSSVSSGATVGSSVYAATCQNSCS
The experiment is described as follows: Positive allosteric modulator activity at GLP-1R in rat INS1 beta-cells assessed potentiation of GLP-1(7-36)NH2 induced insulin secretion at 0.1 nM incubated for 30 mins in presence of exendin(9-39)NH2 by ELISA. A digest of the protocol: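 Rat INS-1E cells in RPMI 1640 with 10% fetal calf serum at 37 °C, 7.5% CO2. Cells were detached, washed and plated at 100,000 cells/well, then held in glucose-free medium for 1.5 h. […] Insulin in the medium was read by ELISA; data are triplicate.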
A general note: ELISA stands for enzyme-linked immunosorbent assay.

What is called IC50 is the concentration that gives 50% inhibition. As to `FC(F)(F)c1ccc(-c2noc(CN3CCCC(CN4CCOCC4)C3)n2)cc1` (stereo unspecified), the IC50 worked out at 6.3 nM.
